Calls of active or inactive are those of the source. The calls are words filed in the database; no cut-off is given here.
Key:
Lymphocyte [1] = assay: Increase in ATP production in CoQ10-deficient lymphocytes (unknown origin) assessed as cellular ATP level at 5 uM after 48 hrs using luciferin-luciferase reaction by bioluminescence assay relative to control; format: functional
How it was run: (§1)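 CoQ10-deficient lymphocyte line GM17932 grown in glucose-free RPMI 1640 with 25 mM galactose, 2 mM glutamine and 10% dialyzed FBS, forcing oxidative phosphorylation. Incubated with compounds at 5, 10 or 25 µM for 48 h. Total intracellular ATP measured by luciferin–luciferase reaction, expressed as % of untreated control.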

[2] = Drug metabolism in bovine liver microsomes at 25 uM after 30 mins by reverse phase HPLC analysis; format: ADME, Bos taurus; conditions: cattle, read-out: Drug metabolism
How it was run: (§2)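 Compounds incubated 30 min with activated bovine liver microsomes. Remaining parent compound quantified by reversed-phase HPLC and expressed as % recovered; mean ± SD.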

Bos taurus [3] = organism: Bos taurus; assay: Inhibition of bovine heart mitochondrial NADH oxidase complex I/III/IV assessed as remaining activity at 1 uM by spectrophotometry relative to untreated control
Lymphocyte [4] = assay: Inhibition of oxidative stress-induced mitochondrial membrane depolarization in diethyl maleate-treated human lymphocytes obtained from FRDA patient assessed as cells with intact mitochondrial membrane potential at 500 nM pretreated for 16 hrs using TMRM by FACS analysis (reference value: 95%); format: functional; parameters: scale not given: the % may be the effect or the level left
Lymphocyte [5] = assay: Cytoprotective activity in human lymphocytes obtained from FRDA patient assessed as viable cells after 16 hrs by trypan blue exclusion assay; format: functional, cell-based
How it was run: (§3)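 Lymphocytes from FRDA or Leigh's syndrome patients, grown in RPMI-1640 with 15% fetal calf serum and 2 mM glutamine, kept in log phase. Test agents at 0.1, 0.5 and 2.5 µM; diethyl maleate (DEM) added to deplete glutathione and induce oxidative stress. Viability expressed relative to untreated cells (100%). Values are mean ± SD/SEM as tabulated.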

Lymphocyte [6] = assay: Cytoprotective activity in human lymphocytes obtained from Leigh's syndrome patient assessed as viable cells at 0.1 uM after 16 hrs by trypan blue exclusion assay; format: functional; conditions: read-out: Activity; how it was run: as §3
Lymphocyte [7] = assay: Increase in ATP production in CoQ10-deficient lymphocytes (unknown origin) assessed as cellular ATP level at 25 uM after 48 hrs using luciferin-luciferase reaction by bioluminescence assay relative to control; format: functional; how it was run: as §1
Bos taurus [8] = organism: Bos taurus; assay: Inhibition of bovine heart mitochondrial NADH oxidase complex I/III/IV assessed as remaining activity at 5 uM by spectrophotometry relative to untreated control
Lymphocyte [9] = assay: Cytoprotective activity in human lymphocytes obtained from FRDA patient assessed as viable cells at 2.5 uM after 16 hrs by trypan blue exclusion assay; format: functional; conditions: read-out: Activity; how it was run: as §3
Lymphocyte [10] = assay: Cytoprotective activity in human lymphocytes obtained from Leigh's syndrome patient assessed as viable cells at 0.5 uM after 16 hrs by trypan blue exclusion assay; format: functional; conditions: read-out: Activity; how it was run: as §3
Lymphocyte [11] = assay: Cytoprotective activity in human lymphocytes obtained from Leigh's syndrome patient assessed as viable cells after 16 hrs by trypan blue exclusion assay; format: functional, cell-based; how it was run: as §3
Lymphocyte [12] = assay: Cytoprotective activity in human lymphocytes obtained from FRDA patient assessed as viable cells at 0.5 uM after 16 hrs by trypan blue exclusion assay; format: functional; conditions: read-out: Activity; how it was run: as §3
Lymphocyte [13] = assay: Inhibition of oxidative stress-induced mitochondrial membrane depolarization in diethyl maleate-treated human lymphocytes obtained from FRDA patient assessed as cells with intact mitochondrial membrane potential at 100 nM pretreated for 16 hrs using TMRM by FACS analysis (reference value: 95%); format: functional; parameters: scale not given: the % may be the effect or the level left
Lymphocyte [14] = assay: Cytoprotective activity in human lymphocytes obtained from Leigh's syndrome patient assessed as viable cells at 2.5 uM after 16 hrs by trypan blue exclusion assay; format: functional; conditions: read-out: Activity; how it was run: as §3
Lymphocyte [15] = assay: Inhibition of lipid peroxidation in diethyl maleate-treated human lymphocytes obtained from FRDA patient at 100 to 250 nM after 16 hrs using C11-BODIPY581/591 by FACS analysis; format: functional, cell-based
How it was run: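 FRDA lymphocytes depleted of glutathione with DEM, probed with C11-BODIPY581/591. Green (oxidized) fluorescence read by flow cytometry at 490/510 nm. Median mean fluorescence taken relative to untreated control and converted to % lipid peroxidation scavenging; mean ± SEM, n = 3.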

Lymphocyte [16] = assay: Cytoprotective activity in human lymphocytes obtained from FRDA patient assessed as viable cells at 0.1 uM after 16 hrs by trypan blue exclusion assay; format: functional; conditions: read-out: Activity; how it was run: as §3
Lymphocyte [17] = assay: Increase in ATP production in CoQ10-deficient lymphocytes (unknown origin) assessed as cellular ATP level at 10 uM after 48 hrs using luciferin-luciferase reaction by bioluminescence assay relative to control; format: functional; how it was run: as §1
Lymphocyte [18] = assay: Inhibition of oxidative stress-induced mitochondrial membrane depolarization in diethyl maleate-treated human lymphocytes obtained from FRDA patient assessed as cells with intact mitochondrial membrane potential at 250 nM pretreated for 16 hrs using TMRM by FACS analysis (reference value: 95%); format: functional; parameters: scale not given: the % may be the effect or the level left
Lymphocyte [19] = assay: Inhibition of oxidative stress-induced mitochondrial membrane depolarization in diethyl maleate-treated human lymphocytes obtained from FRDA patient assessed as cells with intact mitochondrial membrane potential pretreated for 16 hrs using TMRM by FACS analysis; format: functional, cell-based
Bos taurus [20] = organism: Bos taurus; assay: Inhibition of bovine heart mitochondrial NADH oxidase complex I/III/IV assessed as remaining activity at 10 uM by spectrophotometry relative to untreated control
Bos taurus [21] = organism: Bos taurus; assay: Inhibition of bovine heart mitochondrial NADH oxidase complex I/III/IV assessed as remaining activity by spectrophotometry relative to untreated control
Lymphocyte [22] = assay: Inhibition of ROS generation in diethyl maleate-treated human lymphocytes obtained from FRDA patient compound pretreated at 100 to 500 nM for 16 hrs using DCFH-DA by FACS analysis; format: functional, cell-based
How it was run: (§4)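 FRDA lymphocytes pretreated with compounds at 100, 250 and 500 nM for 16 h, then given DEM for 80 min to raise ROS. Stained with DCFH-DA for 15 min, then DCF fluorescence read by flow cytometry. Reported as % ROS scavenging; mean ± SEM of three experiments run in duplicate.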

[23] = Metabolic stability in bovine liver microsomes at 25 uM after 30 mins by reverse phase HPLC analysis; format: ADME, Bos taurus; conditions: cattle, read-out: Stability; how it was run: as §2
Lymphocyte [24] = assay: Inhibition of ROS generation in diethyl maleate-treated human lymphocytes obtained from FRDA patient compound pretreated for 16 hrs using DCFH-DA by FACS analysis; format: functional, cell-based; how it was run: as §4

In the case of `CCCCCCCCCCc1nc(N(C)C)c(C)c(C)c1O`, the Activity (Lymphocyte [1]) is reported as 89%, the metabolised at 0.5 h, 25 µM [2] is reported as 25% and the Activity (Bos taurus [3]) is reported as 35%. The Activity (Lymphocyte [4]) was 90%, the Activity (Lymphocyte [5]) was “Dose-dependent effect” and the viability at 0.1 µM (Lymphocyte [6]) was 6%. For the same molecule, the Activity (Lymphocyte [7]) was 13%, the Activity (Bos taurus [8]) was 28% and the viability at 2.5 µM (Lymphocyte [9]) was 87%. The viability at 0.5 µM (Lymphocyte [10]) was 77%, the Activity (Lymphocyte [11]) was “Dose-dependent effect” and the viability at 0.5 µM (Lymphocyte [12]) was 74%. For the same molecule, the Activity (Lymphocyte [13]) was 65%, the viability at 2.5 µM (Lymphocyte [14]) was 79% and the inhibition (Lymphocyte [15]) was “Active”. For the same molecule, the viability at 0.1 µM (Lymphocyte [16]) was 36%, the Activity (Lymphocyte [17]) was 52% and the Activity (Lymphocyte [18]) was 82%. The inhibition (Lymphocyte [19]) was “Dose-dependent effect”, the Activity (Bos taurus [20]) was 13% and the inhibition (Bos taurus [21]) was “Dose-dependent effect”. The inhibition (Lymphocyte [22]) was “Active” and the remaining at 0.5 h, 25 µM [23] was 70%.

For `CCCCCCCCCCCCCCCCc1c(C)c(N(C)C)nc(C)c1O`, the Activity (Lymphocyte [1]) was 96%, the metabolised at 0.5 h, 25 µM [2] was 20% and the Activity (Bos taurus [3]) was 95%. For the same molecule, the Activity (Lymphocyte [4]) was 91%, the Activity (Lymphocyte [5]) was “Dose-dependent effect” and the viability at 0.1 µM (Lymphocyte [6]) was 11%. The Activity (Lymphocyte [7]) was 37%, the inhibition (Lymphocyte [24]) was “Dose-dependent effect” and the Activity (Bos taurus [8]) was 93%. For the same molecule, the viability at 2.5 µM (Lymphocyte [9]) was 84%, the viability at 0.5 µM (Lymphocyte [10]) was 56% and the Activity (Lymphocyte [11]) was “Dose-dependent effect”. The viability at 0.5 µM (Lymphocyte [12]) was 75%, the Activity (Lymphocyte [13]) was 62% and the viability at 2.5 µM (Lymphocyte [14]) was 85%. The inhibition (Lymphocyte [15]) was “Active”, the viability at 0.1 µM (Lymphocyte [16]) was 52% and the Activity (Lymphocyte [17]) was 80%. The Activity (Lymphocyte [18]) was 83%, the inhibition (Lymphocyte [19]) was “Dose-dependent effect” and the Activity (Bos taurus [20]) was 86%. The inhibition (Bos taurus [21]) was “Dose-dependent effect”, the inhibition (Lymphocyte [22]) was “Active” and the remaining at 0.5 h, 25 µM [23] was 70%.

For `Cc1c(N(C)C)nc(CCCCCCCCCCO)c(O)c1C`, the Activity (Lymphocyte [1]) was 50%, the metabolised at 0.5 h, 25 µM [2] was 60% and the Activity (Bos taurus [3]) was 27%. The Activity (Lymphocyte [4]) was 50%, the Activity (Lymphocyte [5]) was “Dose-dependent effect” and the viability at 0.1 µM (Lymphocyte [6]) was 20%. For the same molecule, the Activity (Lymphocyte [7]) was 3%, the Activity (Bos taurus [8]) was 9% and the viability at 2.5 µM (Lymphocyte [9]) was 87%. The viability at 0.5 µM (Lymphocyte [10]) was 36%, the Activity (Lymphocyte [11]) was “Dose-dependent effect” and the viability at 0.5 µM (Lymphocyte [12]) was 28%. For the same molecule, the Activity (Lymphocyte [13]) was 24%, the viability at 2.5 µM (Lymphocyte [14]) was 74% and the inhibition (Lymphocyte [15]) was “inactive”. It also gave a viability at 0.1 µM (Lymphocyte [16]) of 17%, an Activity (Lymphocyte [17]) of 20% and an Activity (Lymphocyte [18]) of 36%. For the same molecule, the Activity (Bos taurus [20]) was 6%, the inhibition (Bos taurus [21]) was “Dose-dependent effect” and the inhibition (Lymphocyte [22]) was “inactive”.

Work on `CCCCCCCCCCCCCCCCc1nc(N(C)C)c(C)c(C)c1O` yielded an Activity (Lymphocyte [1]) of 100%, a metabolised at 0.5 h, 25 µM [2] of 20% and an Activity (Bos taurus [3]) of 98%. The Activity (Lymphocyte [4]) was 92%, the Activity (Lymphocyte [5]) was “Dose-dependent effect” and the viability at 0.1 µM (Lymphocyte [6]) was 29%. The Activity (Lymphocyte [7]) was 41%, the inhibition (Lymphocyte [24]) was “Dose-dependent effect” and the Activity (Bos taurus [8]) was 95%. For the same molecule, the viability at 2.5 µM (Lymphocyte [9]) was 92%, the viability at 0.5 µM (Lymphocyte [10]) was 78% and the Activity (Lymphocyte [11]) was “Dose-dependent effect”. For the same molecule, the viability at 0.5 µM (Lymphocyte [12]) was 91%, the Activity (Lymphocyte [13]) was 67% and the viability at 2.5 µM (Lymphocyte [14]) was 83%. The inhibition (Lymphocyte [15]) was “Active”, the viability at 0.1 µM (Lymphocyte [16]) was 80% and the Activity (Lymphocyte [17]) was 79%. The Activity (Lymphocyte [18]) was 84%, the inhibition (Lymphocyte [19]) was “Dose-dependent effect” and the Activity (Bos taurus [20]) was 92%. For the same molecule, the inhibition (Bos taurus [21]) was “Dose-dependent effect”, the inhibition (Lymphocyte [22]) was “Active” and the remaining at 0.5 h, 25 µM [23] was 70%.
